Test results from ChEMBL document CHEMBL1649111, “Restoration of susceptibility of intracellular methicillin-resistant Staphylococcus aureus to beta-lactams: comparison of strains, cells, and antibiotics” (Antimicrob Agents Chemother, 2008).
Values after ≈ are worked out from the molar mass of the structure shown.

Assays:
[1] = tested on: Staphylococcus aureus; test: Antimicrobial activity against intracellular beta-lactamase negative methicillin-susceptible Staphylococcus aureus ATCC 25923 infected in activated human THP-1 cells assessed as decrease in bacterial count from original inoculum at high compound concentration after 24 hrs at pH 7.4; assay type: functional
[2] = tested on: Staphylococcus aureus; test: Antimicrobial activity against hospital acquired methicillin-resistant Staphylococcus aureus N4120032 obtained from wound infection of patient by broth microdilution method at pH 5.5; assay type: functional
[3] = tested on: THP-1; test: Ratio of intracellular to extracellular drug level in human THP1 cells at 250 mg/L after 24 hrs; assay type: ADME, cell-based; conditions: thp-1, 24 h
Summary of the method: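 THP-1 cells incubated 24 h at 250 mg/liter extracellular drug. Cell lysates assayed microbiologically with MSSA ATCC 25923; content expressed per mg total protein. Cellular/extracellular ratio calculated assuming cell volume of 5 μl per mg protein.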

[4] = tested on: Staphylococcus aureus; test: Antimicrobial activity against hospital acquired methicillin-resistant Staphylococcus aureus HMC546 by broth microdilution method at pH 7.4; assay type: functional
Summary of the method: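 Minimal inhibitory concentration by broth microdilution at pH 7.4, read in mg/liter. The MRSA genotype was confirmed by mecA PCR, and the SCCmec subgroup was assigned by multiplex PCR.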

[5] = tested on: Staphylococcus aureus; test: (§1) Antimicrobial activity against Panton-valentine leukocidin positive community acquired methicillin-resistant Staphylococcus aureus N4090440 obtained from wound infection of patient infected in human THP-1 cells assessed as decrease in bacterial count from original inoculum at high compound concentration after 24 hrs at pH 5.5; assay type: functional
Summary of the method: (§2)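 Bacteria phagocytosed by unactivated human THP-1 macrophages, then incubated 24 h with extracellular antibiotic at about 0.01× to 100× the pH 5.5 broth MIC. CFU per mg cell protein counted against the original inoculum, n = 3. A Hill-equation fit (slope factor 1) gave Emin and Emax, extrapolated to infinitely low and high concentration, and EC50. Static concentration was graphically interpolated.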

[6] = tested on: Staphylococcus aureus; test: Antimicrobial activity against beta-lactamase negative methicillin-susceptible Staphylococcus aureus ATCC 25923 by broth microdilution method at pH 7.4; assay type: functional
[7] = tested on: Staphylococcus aureus; test: Bacteriostatic activity against beta-lactamase negative methicillin-susceptible Staphylococcus aureus ATCC 25923 infected in human THP-1 cells assessed as decrease in bacterial growth after 24 hrs at pH 5.5; assay type: functional
Summary of the method: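 MSSA ATCC 25923 phagocytized by unactivated THP-1 macrophages; extracellular antibiotic from about 0.01× to 100× the broth MIC at pH 5.5, with gentamicin 0.5 mg/liter to block extracellular growth. CFU per mg cell protein counted at 24 h vs. original inoculum (n = 3). A Hill equation (slope factor 1) gives Emin/Emax, extrapolated to infinitely low/high concentration. Static concentration is read by graphical interpolation.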

[8] = tested on: Staphylococcus aureus; test: Antimicrobial activity against hospital acquired methicillin-resistant and vancomycin-intermediate Staphylococcus aureus NRS126 obtained from bloodstream infection of patient infected in human THP-1 cells assessed as decrease in bacterial growth after 24 hrs at pH 5.5; assay type: functional, organism-based; conditions: NRS126, THP-1, 24 h; summary of the method: as §2
[9] = tested on: Staphylococcus aureus; test: (§3) Antimicrobial activity against hospital acquired methicillin-resistant and vancomycin-intermediate Staphylococcus aureus NRS18 obtained from wound, skin and soft tissue infection of patient infected in human THP-1 cells assessed as decrease in bacterial count from original inoculum at high compound concentration after 24 hrs at pH 5.5; assay type: functional; summary of the method: as §2
[10] = tested on: Staphylococcus aureus; test: Antimicrobial activity against beta-lactamase negative methicillin-susceptible Staphylococcus aureus ATCC 25923 infected in human THP-1 cells assessed as decrease in bacterial count from original inoculum at high compound concentration after 24 hrs at pH 7.4; assay type: functional
[11] = tested on: Staphylococcus aureus; test: as §1, with “NRS192” for “N4090440”, “from” for “from wound infection of”, “patient with pneumonia and septic arthritis” for “patient”, “increase” for “decrease”, “low” for “high”; assay type: functional; summary of the method: as §2
[12] = tested on: Staphylococcus aureus; test: Antimicrobial activity against beta-lactamase negative methicillin-susceptible Staphylococcus aureus ATCC 25923 infected in human THP-1 cells assessed as decrease in bacterial growth after 24 hrs at pH 7.4; assay type: functional, organism-based; conditions: ATCC 25923, THP-1, 24 h
[13] = tested on: Staphylococcus aureus; test: as §3, with “VRS2” for “NRS18”, “increase” for “decrease”, “low” for “high”; assay type: functional
Summary of the method: (§4)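 Human THP-1 macrophages infected with each S. aureus strain. Cloxacillin added extracellularly at about 0.01× to 100× the broth MIC measured at pH 5.5, with gentamicin 0.5 mg/liter to stop extracellular growth. Incubated 24 h. CFU counted per mg cell protein as change from the post-phagocytosis inoculum, n = 3. Emin, Emax and EC50 from a Hill fit; static concentration by graphical interpolation.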

[14] = tested on: Staphylococcus aureus; test: Antimicrobial activity against animal acquired methicillin-resistant Staphylococcus aureus N7112046 by broth microdilution method at pH 7.4; assay type: functional
[15] = tested on: Staphylococcus aureus; test: Antimicrobial activity against hospital acquired methicillin-resistant Staphylococcus aureus HMC546 by broth microdilution method at pH 5.5; assay type: functional
[16] = tested on: Staphylococcus aureus; test: Antimicrobial activity against hospital acquired methicillin-resistant and vancomycin-intermediate Staphylococcus aureus NRS18 obtained from patient with wound, skin and soft tissue infection by broth microdilution method at pH 5.5; assay type: functional
[17] = tested on: Staphylococcus aureus; test: Bacteriostatic activity against intracellular hospital acquired methicillin-resistant Staphylococcus aureus ATCC 33591 infected in human Calu3 cells assessed as decrease in bacterial growth after 24 hrs at pH 7.4; assay type: functional, Calu-3
Summary of the method: (§5)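 Primary human skin keratinocytes or Calu-3 bronchial epithelial cells, given an inoculum of 5 × 10⁷ to 1 × 10⁸ bacteria/ml and 2 h for internalization. Post-phagocytosis load 1.5 × 10⁶ to 3.0 × 10⁶ CFU per mg cell protein. Cloxacillin dose range in mg/liter for 24 h, n = 3. Hill-derived Emin, Emax and EC50; static concentration interpolated.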

[18] = tested on: Staphylococcus aureus; test: Antimicrobial activity against hospital acquired methicillin-resistant Staphylococcus aureus N4120032 obtained from wound infection opf patient infected in human THP-1 cells assessed as decrease in bacterial count from original inoculum at high compound concentration after 24 hrs at pH 5.5; assay type: functional; summary of the method: as §2
[19] = tested on: Staphylococcus aureus; test: Antimicrobial activity against intracellular hospital acquired methicillin-resistant Staphylococcus aureus ATCC 33591 infected in human keratinocytes assessed as decrease in bacterial count from original inoculum at high compound concentration after 24 hrs at pH 7.4; assay type: functional; summary of the method: as §5
[20] = tested on: Staphylococcus aureus; test: Antimicrobial activity against beta-lactamase negative methicillin-susceptible Staphylococcus aureus ATCC 25923 by broth microdilution method at pH 5.5; assay type: functional
[21] = tested on: Staphylococcus aureus; test: Antimicrobial activity against hospital acquired methicillin-resistant Staphylococcus aureus N4120032 obtained from wound infection of patient infected in human THP-1 cells assessed as increase in bacterial count from original inoculum at low compound concentration after 24 hrs at pH 5.5; assay type: functional; summary of the method: as §2
[22] = tested on: Staphylococcus aureus; test: Bacteriostatic activity against Panton-valentine leukocidin positive community acquired methicillin-resistant Staphylococcus aureus NRS192 infected in human THP-1 cells assessed as decrease in bacterial growth after 24 hrs at pH 5.5; assay type: functional; summary of the method: as §4
[23] = tested on: Staphylococcus aureus; test: Bacteriostatic activity against animal acquired methicillin-resistant Staphylococcus aureus N7112046 infected in human THP-1 cells assessed as decrease in bacterial growth after 24 hrs at pH 5.5; assay type: functional; summary of the method: as §4
[24] = tested on: Staphylococcus aureus; test: as §3, with “increase” for “decrease”, “low” for “high”; assay type: functional; summary of the method: as §4
[25] = tested on: Staphylococcus aureus; test: Antimicrobial activity against intracellular beta-lactamase negative methicillin-susceptible Staphylococcus aureus ATCC 25923 infected in human keratinocytes assessed as decrease in bacterial growth after 24 hrs at pH 7.4; assay type: functional, organism-based; conditions: ATCC 25923, 24 h; summary of the method: as §5
[26] = tested on: Staphylococcus aureus; test: Antimicrobial activity against Panton-valentine leukocidin positive community acquired methicillin-resistant Staphylococcus aureus NRS192 obtained from patient with pneumonia and septic arthritis by broth microdilution method at pH 5.5; assay type: functional

For `Cc1onc(-c2ccccc2Cl)c1C(=O)N[C@@H]1C(=O)N2[C@@H]1SC(C)(C)[C@@H]2C(=O)O` [CLOXACILLIN], which log10cfu [1] is on record?
The log10cfu was 0.9.

And the MIC [2]?
Its MIC is 0.06 µg/mL (≈ 0.138 µM).

And the Ratio [3]?
Its Ratio is 0.28.

And the MIC [4]?
The MIC was 16 µg/mL (≈ 36.7 µM).

And the log10cfu [5]?
Its log10cfu is 0.45.

And the MIC [6]?
The MIC was 0.125 µg/mL (≈ 0.287 µM).

What about the Activity [7] of the same molecule?
The Activity was 11 ×MIC.

What about the EC50 [8] of the same molecule?
Its EC50 is 5.33 ×MIC.

What about the log10cfu [9] of the same molecule?
The log10cfu was 0.57.

What about the log10cfu [10] of the same molecule?
The log10cfu was 0.77.

What about the log10cfu [11] of the same molecule?
Its log10cfu is 1.84.

And the EC50 [12]?
Its EC50 is 0.27 µg/mL (≈ 0.619 µM).

What about the log10cfu [13] of the same molecule?
The log10cfu was 1.69.

And the MIC [14]?
The MIC was 512 µg/mL (≈ 1170 µM).

And the MIC [15]?
The MIC was 0.25 µg/mL (≈ 0.574 µM).

And the MIC [16]?
Its MIC is 0.06 µg/mL (≈ 0.138 µM).

And the Activity [17]?
Its Activity is 1 mg/L.

And the log10cfu [18]?
Its log10cfu is 0.74.

And the log10cfu [19]?
The log10cfu was 0.6.

What about the MIC [20] of the same molecule?
Its MIC is 0.06 µg/mL (≈ 0.138 µM).

What about the log10cfu [21] of the same molecule?
The log10cfu was 2.63.

And the Activity [22]?
Its Activity is 16.6 ×MIC.

And the Activity [23]?
Its Activity is 17.8 ×MIC.

And the log10cfu [24]?
The log10cfu was 2.07.

What about the EC50 [25] of the same molecule?
Its EC50 is 0.42 µg/mL (≈ 0.964 µM).

What about the MIC [26] of the same molecule?
Its MIC is 0.06 µg/mL (≈ 0.138 µM).
